The source made the active and inactive calls. The calls are words filed in the database; no cut-off is given here.
Columns and labels:
[1] = test system: Mus musculus; assay: Antiinflammatory activity in C57-B16/J mouse chronic DSS-induced ulcerative colitis model assessed as decrease in serum IL-17 level at 10 mg/kg administered for total of 3 weeks for alternative weeks with water measured after 63 days by ELISA relative to DSS-treated control; type: functional, organism-based; parameters: dose 10 mg/kg
Outline: (§1)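 Chronic model, 63 days: three cycles of 1 week 3% DSS, then 1 week of compound in drinking water, then 1 week of water. Serum from clotted blood (overnight, 3000g 10 min) analysed by sandwich ELISA with capture/detection antibodies, streptavidin-HRP and substrate, read at 450 nm. Means ± SE, n = 8−10, one-way ANOVA with Tukey test.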

[2] = test system: Mus musculus; assay: Antiinflammatory activity in C57-B16/J mouse DSS-induced ulcerative colitis model assessed as restoration of submucosa at 10 mg/kg by hematoxylin-eosin staining-based microscopic analysis; type: functional, organism-based; parameters: dose 10 mg/kg
Outline: (§2)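 Female C57-BL6/J mice, 8−10 weeks old, given 3% (w/v) DSS in drinking water. Compound dissolved in ethanol and mixed into drinking water, given ad libitum. Colorectal sections stained with hematoxylin and eosin and examined at 400× for crypts, goblet cells, submucosa and monocyte aggregation.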

[3] = Oral bioavailability in rat; type: ADME, organism-based; settings: in vivo
[4] = test system: Mus musculus; assay: Antiinflammatory activity in C57-B16/J mouse acute DSS-induced ulcerative colitis model assessed as suppression of clinical symptoms at 8 to 10 mg/kg administered on day 6 measured up to day 12; type: functional, organism-based
Outline: (§3)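 Acute model: female C57-BL6/J mice, 8−10 weeks old, given 3% (w/v) DSS in drinking water. Dosing in drinking water ad libitum at 6, 8 or 10 mg/kg (ethanol stock) from day 6. Vehicle control received ethanol-water. Body weight recorded every other day as percent change. Disease index scored from weight change, stool consistency (1–4), fecal occult blood and prolapse; n = 10.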

[5] = test system: Mus musculus; assay: Antiinflammatory activity in C57-B16/J mouse chronic DSS-induced ulcerative colitis model assessed as restoration of colon size at 6 to 10 mg/kg administered for total of 3 weeks for alternative weeks with water measured after 63 days; type: functional, organism-based
Outline: (§4)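 Chronic model in female C57-BL6/J mice: three 3-week cycles of DSS, compound in drinking water and plain water, over 63 days. Mice euthanized by isoflurane overdose and colon length measured (cm). Clinical index scored from body weight change, colorectal length, stool consistency, occult blood and prolapse; n = 10. Statistics by ANOVA with Tukey test.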

[6] = test system: Mus musculus; assay: Antiinflammatory activity in C57-B16/J mouse DSS-induced ulcerative colitis model assessed as reduction in monocyte aggregation at 10 mg/kg by hematoxylin-eosin staining-based microscopic analysis; type: functional, organism-based; parameters: dose 10 mg/kg; outline: as §2
[7] = test system: Mus musculus; assay: Antiinflammatory activity in C57-B16/J mouse chronic DSS-induced ulcerative colitis model assessed as decrease in serum IFNgamma level at 10 mg/kg administered for total of 3 weeks for alternative weeks with water measured after 63 days by ELISA relative to DSS-treated control; type: functional, organism-based; parameters: dose 10 mg/kg; outline: as §1
[8] = test system: Mus musculus; assay: Antiinflammatory activity in C57-B16/J mouse DSS-induced ulcerative colitis model assessed as restoration of goblet cells at 10 mg/kg by hematoxylin-eosin staining-based microscopic analysis; type: functional, organism-based; parameters: dose 10 mg/kg; outline: as §2
[9] = test system: Mus musculus; assay: Antiinflammatory activity in C57-B16/J mouse DSS-induced ulcerative colitis model assessed as reduction of inflammatory CD14+/CD16+ level in peripheral blood at 6 to 10 mg/kg by flow cytometric analysis relative to DSS-treated control; type: functional; parameters: scale not given: the % may be the effect or the level left; settings: dose mg/kg 6-10
Outline: (§5)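 Acute model: female C57-BL6/J mice, 8−10 weeks old, given 3% (w/v) DSS in drinking water, with bottles refilled at days 3 and 5. Oral dosing in drinking water (6, 8, 10 mg/kg, ethanol-dissolved) from day 6. Whole blood stained with anti-CD14-FITC/anti-CD16-PE for 30 min in the dark, RBC-lysed, then flow cytometry. Classic CD14+/CD16−, inflammatory CD14+/CD16+; n = 8.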

[10] = test system: Mus musculus; assay: Toxicity in C57-B16/J mouse DSS-induced ulcerative colitis model assessed as circulating CD14+/CD16- level at 6 to 10 mg/kg by flow cytometric analysis relative to DSS-treated control; type: organism-based; parameters: dose 6-10 mg/kg; settings: in vivo; outline: as §5
[11] = test system: Mus musculus; assay: Antiinflammatory activity in C57-B16/J mouse DSS-induced ulcerative colitis model assessed as restoration of crypts at 10 mg/kg by hematoxylin-eosin staining-based microscopic analysis; type: functional, organism-based; parameters: dose 10 mg/kg; outline: as §2
[12] = test system: Mus musculus; assay: Antiinflammatory activity in C57-B16/J mouse chronic DSS-induced ulcerative colitis model assessed as suppression of clinical symptoms at 8 to 10 mg/kg administered for total of 3 weeks for alternative weeks with water measured after 63 days; type: functional, organism-based; outline: as §4
[13] = test system: Mus musculus; assay: Antiinflammatory activity in C57-B16/J mouse chronic DSS-induced ulcerative colitis model assessed as decrease in serum TNFalpha level at 10 mg/kg administered for total of 3 weeks for alternative weeks with water measured after 63 days by ELISA relative to DSS-treated control; type: functional, organism-based; parameters: dose 10 mg/kg; outline: as §1
[14] = test system: Mus musculus; assay: Antiinflammatory activity in C57-B16/J mouse chronic DSS-induced ulcerative colitis model assessed as decrease in serum IL-17 level at 8 mg/kg administered for total of 3 weeks for alternative weeks with water measured after 63 days by ELISA relative to DSS-treated control; type: functional, organism-based; parameters: dose 8 mg/kg; outline: as §1
[15] = test system: Mus musculus; assay: Antiinflammatory activity in C57-B16/J mouse acute DSS-induced ulcerative colitis model assessed as reversal of body weight loss at 6 to 10 mg/kg administered on day 6 measured up to day 12; type: functional, organism-based; outline: as §3
[16] = test system: Mus musculus; assay: Antiinflammatory activity in C57-B16/J mouse DSS-induced ulcerative colitis model assessed as reduction of inflammatory CD14+/CD16+ level in peripheral blood at 8 to 10 mg/kg by flow cytometric analysis relative to DSS-treated control; type: functional; settings: dose mg/kg 8-10; outline: as §5

## CC1=CC(=O)c2c(O)cccc2C1=O [PLUMBAGIN]
[1]
  Activity: Active
[2]
  Activity: Active
[3]
  bioavailability: 38%
[4]
  Activity: Active
[5]
  Activity: Active
[6]
  Activity: Active
[7]
  Activity: Active
[8]
  Activity: Active
[9]
  Activity: 0.3%
[10]
  Activity: 77%
[11]
  Activity: Active
[12]
  Activity: Active
[13]
  Activity: Active
[14]
  Activity: inactive
[15]
  Activity: inactive
[16]
  fold change (FC): >3

From ChEMBL document CHEMBL2384930, “Interventional effects of plumbagin on experimental ulcerative colitis in mice” (J Nat Prod, 2013)
